Reference: ChEMBL document CHEMBL4390647, “Efficient click chemistry towards novel 1H-1,2,3-triazole-tethered 4H-chromene-d-glucose conjugates: Design, synthesis and evaluation of in vitro antibacterial, MRSA and antifungal activities” (Eur J Med Chem, 2019)
Converted amounts (≈) assume the structure as drawn.

Columns and labels:
[1] = tested on: Staphylococcus aureus; test: Antibacterial activity against Staphylococcus aureus MRSA198 clinical isolate-2 measured after 18 to 20 hrs by microbroth dilution method; format: functional; conditions: MRSA198 isolate-2
[2] = tested on: Pseudomonas aeruginosa; test: Antibacterial activity against Pseudomonas aeruginosa […] measured after 18 to 20 hrs by microbroth dilution method; format: functional
How it was run: (§1)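 Inoculum from a 4–6-h broth adjusted to 0.5 McFarland, final 5 × 10⁵ CFU/mL. Incubation at 35°C for 18–20 h. MIC taken as the lowest concentration giving complete inhibition of visible growth; three experiments.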

[3] = tested on: Aspergillus flavus; test: Antifungal activity against Aspergillus flavus ATCC 204304 measured after 72 hrs by agar dilution method; format: functional; conditions: ATCC 204304, 72 h
How it was run: (§2)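 Agar dilution on Sabouraud dextrose agar, with compounds at […] to 0.78 μM in twofold steps. Fungal suspensions at 10 CFU/mL as printed were applied to the compound-containing plates. Incubation at 35°C; MIC read after 72 h. Three experiments.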

[4] = tested on: Escherichia coli; test: Antibacterial activity against Escherichia coli ATCC 25922 measured after 18 to 20 hrs by microbroth dilution method; format: functional; how it was run: as §1
[5] = tested on: Salmonella typhimurium; test: Antibacterial activity against Salmonella typhimurium ATCC 14028 measured after 18 to 20 hrs by microbroth dilution method; format: functional, Salmonella enterica subsp. enterica serovar Typhimurium; conditions: Salmonella enterica; how it was run: as §1
[6] = tested on: Staphylococcus epidermidis; test: Antibacterial activity against Staphylococcus epidermidis ATCC 12228 after 18 to 20 hrs by microbroth dilution method; format: functional; how it was run: as §1
[7] = tested on: Saccharomyces cerevisiae; test: Antifungal activity against Saccharomyces cerevisiae SH 20 after 72 hrs by agar dilution method; format: functional; conditions: SH 20, 72 h; how it was run: as §2
[8] = tested on: Staphylococcus aureus; test: Antibacterial activity against Staphylococcus aureus MRSA198 clinical isolate-1 measured after 18 to 20 hrs by microbroth dilution method; format: functional; conditions: MRSA198 isolate-1
[9] = Cytotoxicity against mouse RAW264.7 cells assessed as growth inhibition at 50 ug/mL after 120 hrs by MTT assay relative to control; format: cell-based; conditions: read-out: GI
How it was run: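 RAW 264.7 mouse macrophages were seeded at 25,000 cells/well and left to attach overnight. Compound in DMSO was added from a 200× concentrate, in duplicate wells, to a 50 μg/mL test level; DMSO served as control. Exposure 120 h at 37°C in 5% CO₂. MTT (4 mg/mL in PBS) was added for 4 h, formazan dissolved in DMSO, and absorbance read at 560 nm. Viability expressed as % of untreated cells, mean ± SE of at least three independent experiments.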

[10] = tested on: Bacillus subtilis; test: Antibacterial activity against Bacillus subtilis ATCC 11774 after 18 to 20 hrs by microbroth dilution method; format: functional; how it was run: as §1
[11] = tested on: Klebsiella pneumoniae; test: Antibacterial activity against measured after Klebsiella pneumoniae ATCC 4352 measured after 18 to 20 hrs by microbroth dilution method; format: functional; how it was run: as §1
[12] = tested on: Candida albicans; test: Antifungal activity against Candida albicans ATCC 7754 after 72 hrs by agar dilution method; format: functional; conditions: ATCC 7754, 72 h; how it was run: as §2
[13] = tested on: Staphylococcus aureus; test: Antibacterial activity against Staphylococcus aureus ATCC 11632 after 18 to 20 hrs by microbroth dilution method; format: functional; how it was run: as §1
[14] = tested on: Staphylococcus aureus; test: Antibacterial activity against Staphylococcus aureus MRSA198 clinical isolate-3 measured after 18 to 20 hrs by microbroth dilution method; format: functional; conditions: MRSA198 isolate-3
[15] = tested on: Aspergillus niger; test: Antifungal activity against Aspergillus niger ATCC 439 measured after 72 hrs by agar dilution method; format: functional; conditions: ATCC 439, 72 h; how it was run: as §2

| Compound | MIC [1] | MIC [2] | MIC [3] | MIC [4] | MIC [5] | MIC [6] | MIC [7] | MIC [8] | MIC [10] | MIC [11] | MIC [12] | MIC [13] | MIC [14] | MIC [15] | inhibition at 120 h, 50 ug/mL [9] |
| --- | --- | --- | --- | --- | --- | --- | --- | --- | --- | --- | --- | --- | --- | --- | --- |
| COc1cccc(OC)c1C(=O)N[C@@H]1C(=O)N2[C@@H]1SC(C)(C)[C@@H]2C(=O)O [METHICILLIN] |  | 400 µM (≈ 152 µg/mL) |  | 400 µM (≈ 152 µg/mL) | 400 µM (≈ 152 µg/mL) | 400 µM (≈ 152 µg/mL) |  |  | 400 µM (≈ 152 µg/mL) | 400 µM (≈ 152 µg/mL) |  | 400 µM (≈ 152 µg/mL) |  |  |  |
| CC(=O)OC[C@H]1O[C@@H](n2cc(COc3ccc4c(c3)OC(N)=C(C#N)C4c3ccc(Cl)cc3Cl)nn2)[C@H](OC(C)=O)[C@@H](OC(C)=O)[C@@H]1OC(C)=O (stereo partly drawn) | 1.56 µM (≈ 1.16 µg/mL) | 50 µM (≈ 37.2 µg/mL) | 25 µM (≈ 18.6 µg/mL) | 3.12 µM (≈ 2.32 µg/mL) | 3.12 µM (≈ 2.32 µg/mL) | 12.5 µM (≈ 9.31 µg/mL) | 400 µM (≈ 298 µg/mL) | 6.25 µM (≈ 4.65 µg/mL) | 3.12 µM (≈ 2.32 µg/mL) | 200 µM (≈ 149 µg/mL) | 100 µM (≈ 74.5 µg/mL) | 12.5 µM (≈ 9.31 µg/mL) | 3.12 µM (≈ 2.32 µg/mL) |  | 18.1% |
| CC(=O)OC[C@H]1O[C@@H](n2cc(COc3ccc4c(c3)OC(N)=C(C#N)C4c3ccc([N+](=O)[O-])cc3)nn2)[C@H](OC(C)=O)[C@@H](OC(C)=O)[C@@H]1OC(C)=O (stereo partly drawn) | 400 µM (≈ 288 µg/mL) | 50 µM (≈ 36 µg/mL) | 1.56 µM (≈ 1.12 µg/mL) | 400 µM (≈ 288 µg/mL) |  | 50 µM (≈ 36 µg/mL) | 3.12 µM (≈ 2.25 µg/mL) | 400 µM (≈ 288 µg/mL) | 50 µM (≈ 36 µg/mL) | 12.5 µM (≈ 9.01 µg/mL) | 25 µM (≈ 18 µg/mL) | 400 µM (≈ 288 µg/mL) | 200 µM (≈ 144 µg/mL) |  | 27.6% |
| Clc1ccc(COC(Cn2ccnc2)c2ccc(Cl)cc2Cl)c(Cl)c1 (stereo not drawn) [MICONAZOLE] |  |  | 1.56 µM (≈ 0.649 µg/mL) |  |  |  | 3.12 µM (≈ 1.3 µg/mL) |  |  |  | 3.12 µM (≈ 1.3 µg/mL) |  |  | 1.56 µM (≈ 0.649 µg/mL) |  |
| CN[C@H](CC(C)C)C(=O)N[C@H]1C(=O)N[C@@H](CC(N)=O)C(=O)N[C@H]2C(=O)N[C@H]3C(=O)N[C@H](C(=O)N[C@H](C(=O)O)c4cc(O)cc(O)c4-c4cc3ccc4O)[C@H](O)c3ccc(c(Cl)c3)Oc3cc2cc(c3O[C@@H]2O[C@H](CO)[C@@H](O)[C@H](O)[C@H]2O[C@H]2C[C@](C)(N)[C@H](O)[C@H](C)O2)Oc2ccc(cc2Cl)[C@H]1O [VANCOMYCIN] | 1.56 µM (≈ 2.26 µg/mL) | 3.12 µM (≈ 4.52 µg/mL) |  | 3.12 µM (≈ 4.52 µg/mL) | 3.12 µM (≈ 4.52 µg/mL) | 3.12 µM (≈ 4.52 µg/mL) |  | 1.55 µM (≈ 2.25 µg/mL) | 0.78 µM (≈ 1.13 µg/mL) | 3.12 µM (≈ 4.52 µg/mL) |  | 1.56 µM (≈ 2.26 µg/mL) | 1.56 µM (≈ 2.26 µg/mL) |  |  |

The remaining compounds from weak to strong by MIC [2], led by results:

| MIC [1] | MIC [2] | MIC [3] | MIC [4] | MIC [5] | MIC [6] | MIC [7] | MIC [8] | MIC [10] | MIC [11] | MIC [12] | MIC [13] | MIC [14] | MIC [15] | Compound | inhibition at 120 h, 50 ug/mL [9] |
| --- | --- | --- | --- | --- | --- | --- | --- | --- | --- | --- | --- | --- | --- | --- | --- |
|  | 12.5 µM (≈ 8.88 µg/mL) | 6.25 µM (≈ 4.44 µg/mL) | 1.56 µM (≈ 1.11 µg/mL) | 6.25 µM (≈ 4.44 µg/mL) | 3.12 µM (≈ 2.22 µg/mL) |  |  | 1.56 µM (≈ 1.11 µg/mL) | 400 µM (≈ 284 µg/mL) | 25 µM (≈ 17.8 µg/mL) | 200 µM (≈ 142 µg/mL) | 400 µM (≈ 284 µg/mL) | 400 µM (≈ 284 µg/mL) | CC(=O)OC[C@H]1O[C@@H](n2cc(COc3ccc4c(c3)OC(N)=C(C#N)C4c3ccccc3Cl)nn2)[C@H](OC(C)=O)[C@@H](OC(C)=O)[C@@H]1OC(C)=O (stereo partly drawn) | 21.1% |
| 400 µM (≈ 287 µg/mL) | 6.25 µM (≈ 4.49 µg/mL) | 50 µM (≈ 35.9 µg/mL) | 200 µM (≈ 144 µg/mL) | 50 µM (≈ 35.9 µg/mL) | 400 µM (≈ 287 µg/mL) | 12.5 µM (≈ 8.97 µg/mL) | 400 µM (≈ 287 µg/mL) | 6.25 µM (≈ 4.49 µg/mL) | 1.56 µM (≈ 1.12 µg/mL) | 3.12 µM (≈ 2.24 µg/mL) | 100 µM (≈ 71.8 µg/mL) | 200 µM (≈ 144 µg/mL) |  | CC(=O)OC[C@H]1O[C@@H](n2cc(COc3ccc4c(c3)OC(N)=C(C#N)C4c3ccc(C(C)C)cc3)nn2)[C@H](OC(C)=O)[C@@H](OC(C)=O)[C@@H]1OC(C)=O (stereo partly drawn) | 17.9% |
|  | 1.56 µM (≈ 0.517 µg/mL) |  | 1.56 µM (≈ 0.517 µg/mL) | 1.56 µM (≈ 0.517 µg/mL) | 3.12 µM (≈ 1.03 µg/mL) |  |  | 3.12 µM (≈ 1.03 µg/mL) | 1.56 µM (≈ 0.517 µg/mL) |  | 3.12 µM (≈ 1.03 µg/mL) |  |  | O=C(O)c1cn(C2CC2)c2cc(N3CCNCC3)c(F)cc2c1=O [CIPROFLOXACIN] |  |
| 400 µM (≈ 287 µg/mL) | 1.56 µM (≈ 1.12 µg/mL) | 12.5 µM (≈ 8.98 µg/mL) | 12.5 µM (≈ 8.98 µg/mL) | 50 µM (≈ 35.9 µg/mL) |  | 100 µM (≈ 71.9 µg/mL) | 400 µM (≈ 287 µg/mL) | 100 µM (≈ 71.9 µg/mL) |  | 12.5 µM (≈ 8.98 µg/mL) | 100 µM (≈ 71.9 µg/mL) | 200 µM (≈ 144 µg/mL) |  | CC(=O)OC[C@H]1O[C@@H](n2cc(COc3ccc4c(c3)OC(N)=C(C#N)C4c3ccc(N(C)C)cc3)nn2)[C@H](OC(C)=O)[C@@H](OC(C)=O)[C@@H]1OC(C)=O (stereo partly drawn) | 19.6% |
